Compounds with a hit are over-represented: about 9.6% of the library has one in this group of screens.
TNAP inh noacc = blocks human TNAP activity with no phosphate acceptor present; P05186; purified TNAP, CDP-star luminescence, 30 min; inhibition, % at 20 µM; hit rate 0.26% among 200,000;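 active = tissue-nonspecific alkaline phosphatase inhibition above about 50% at 20 µM in the single-dose screen, limit read from the data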;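 also: 0% = DMSO negative control and 100% = EDTA positive control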
Target sequence (P05186 whole entry, looked up): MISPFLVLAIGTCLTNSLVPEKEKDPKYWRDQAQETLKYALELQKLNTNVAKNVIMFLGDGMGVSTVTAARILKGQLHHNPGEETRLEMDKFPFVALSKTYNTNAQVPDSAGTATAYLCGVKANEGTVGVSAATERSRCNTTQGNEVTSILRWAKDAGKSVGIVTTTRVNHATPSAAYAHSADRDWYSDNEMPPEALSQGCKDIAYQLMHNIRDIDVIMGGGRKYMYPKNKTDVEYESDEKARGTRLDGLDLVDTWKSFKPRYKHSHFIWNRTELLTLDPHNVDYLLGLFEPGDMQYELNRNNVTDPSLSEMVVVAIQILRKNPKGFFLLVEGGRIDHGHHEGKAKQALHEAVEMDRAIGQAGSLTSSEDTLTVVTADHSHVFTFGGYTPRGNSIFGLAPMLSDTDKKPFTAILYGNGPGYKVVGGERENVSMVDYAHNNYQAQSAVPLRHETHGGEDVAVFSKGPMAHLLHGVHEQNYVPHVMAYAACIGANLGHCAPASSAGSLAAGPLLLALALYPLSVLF
L major viab = reduces viability of Leishmania major promastigotes; AID 1063; resazurin fluorescence viability; inhibition, % at 10 µM; hit rate 9% among 200,000; in the data active = inhibition above about 50%;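 also: promastigotes grown with compound for 44 hours at 28 °C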
bCat KO growth = beta-catenin-lacking colon tumor cell growth suppression; viability, % at 10 µM; AID 818; HCT116 beta-catenin knockout viability, CellTiter-Glo, 60 h; active compounds read low; hit rate 1.5% among 140,000;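 active = viability at or under a set limit, the compound median less 4 SD, cut at about 6% in these data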;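 also: 0% = Hyamine 1622 control at 20 µM and 100% = untreated cell control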
PTEN del growth = PTEN-deleted cell growth suppression; HCT116 PTEN-null viability, CellTiter-Glo, 60 h; active compounds read low; viability, % at 10 µM; hit rate 1.2% among 140,000; AID 827;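 active = viability at or below a set limit, 4 SD under the median of all tested compounds, cut at about 3.7% in these data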;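 also: PTEN knockout HCT116 line with beta catenin targeted HCT116 as companion control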
TNAP act hi DEA = increases human TNAP activity under high phosphate acceptor concentration; P05186; purified TNAP, CDP-star luminescence, 1 M DEA, 30 min; active compounds read high; 0 = EDTA background, 1 = DMSO-only activity; activation factor at 20 µM; 200,000 tested, under 10 active;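 active = activation factor at least 2 at 20 µM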
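Test system – human TNAP · Doses – 20 µM single point · Incubation – 30 min, room temperature · Signal – luminescent substrate turnover signal · Read-out basis – activation factor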
TNAP inh hiacc = blocks human TNAP under high phosphate acceptor concentration. P05186. purified TNAP, CDP-star luminescence, 1 M DEA. inhibition, % at 20 µM. hit rate 0.03% among 200,000;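 active = over 50% inhibition of tissue-nonspecific alkaline phosphatase at 20 µM in the single-dose screen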;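 also: plate controls were DMSO wells for no effect and EDTA-quenched wells as full inhibition for full effect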
Numbers without * were called inactive; nt = no result given.

SMILES	TNAP inh noacc	L major viab	bCat KO growth	PTEN del growth	TNAP act hi DEA	TNAP inh hiacc
C/C(=N\NC(=O)NC1CCCCC1)C1CCCCC1	-6	95*	88	103	1.1	-6
COc1ccc(CN2C3CCCC2CC(NC(=O)/C=C/c2ccccc2)C3)cc1 (centres undefined)	-3	87*	nt	nt	1	-1
Cc1cc(N2CCN(C)CC2)nc2ccc(NC(=S)NCCN3CCc4ccccc4C3)cc12	-1	100*	nt	nt	1.1	-5
N#C/C(=C/c1cn(-c2ccccc2)nc1-c1cccc(OCc2ccc(F)cc2)c1)C(=O)NCCCn1ccnc1	-3	100*	23	7	1	-2
C[C@H](NS(=O)(=O)c1ccccc1)C(=O)OCC(=O)NC(=O)Nc1ccc2c(c1)OCCO2	-3	46	96	102	1	-2
COc1ccccc1NC(=O)c1c(Nc2ccccc2C)sc(C(=O)Nc2cccc(Cl)c2)c1N	-5	19	9	16	1	-2
Cc1ccc(C2Nc3ccc4ccccc4c3C3=C2C(=O)CC(C)(C)C3)o1 (centres undefined)	-4	23	64	61	1	-2
O=C(Nc1ccc(F)cc1)C1CCN(S(=O)(=O)c2cccs2)CC1	-17	7	nt	nt	1	-4
NC(=S)N/N=C/c1ccc(-c2ccc(Cl)c(Cl)c2)o1	14	96*	53	56	0.8	19
Cc1sc(NC(=O)Cc2ccc3c(c2)OCO3)nc1-c1ccc2c(c1)CCN2C(=O)c1cccc(F)c1	-10	91*	75	82	1	4
O=C(c1ccc2c3c(cccc13)CC2)C1CCCN(Cc2ccccn2)C1 (centres undefined)	0	64*	nt	nt	1.1	-5
CCCOc1ccccc1NC(=O)/C=C/C(N)=O	-10	101*	101	106	1.1	-5
Cc1ccc(NC(=O)COC(=O)C2(c3ccc(Cl)cc3)CCCC2)cc1	-6	0	79	59	1	-2
O=C(CSc1nc2c(sc3ccccc32)c(=O)n1CCCN1CCCC1)NCc1ccccc1	-19	99*	nt	nt	1.1	-5
Oc1c(C(Nc2ccccn2)c2ccccn2)ccc2cccnc12 (centres undefined)	-56	100*	3.0*	2.5*	1.1	-14
Cc1cc(C(=O)N/N=C/c2cc(Br)ccc2OC(=O)c2ccccc2Cl)n[nH]1	-13	98*	nt	nt	1	0
COc1ccc(S(=O)(=O)Oc2ccc3c(c2)O/C(=C\c2cccnc2)C3=O)cc1	-7	86*	29	21	1	-5
Oc1ccc(CNc2ccccc2)c2cccnc12	-10	66*	7	5	1	-4
CC(C)CCn1c(=O)c2ccccc2n2c(CCl)nnc12	-11	93*	nt	nt	1	-3
O=c1c2c(nc3cc(-c4ccccc4)[nH]n13)CCC2	-1	3	85	82	1	-4
CC(=O)Oc1c(Cl)cc(Cl)cc1/C=C/c1ccc2ccccc2n1	-11	8	63	61	1	-2
CC1=CC2CC1C1C(=O)N(c3ccc(S(=O)(=O)Nc4nc(C)cc(C)n4)cc3)C(=O)C21 (centres undefined)	21	52*	102	102	1	-2
CCCCn1c(Nc2ccccc2)nc2ccccc21	-6	1	98	93	1	-3
CCOC(=O)C1=C(C)N=C2c3ccccc3C(=O)C2C1c1ccc(C)cc1 (centres undefined)	8	5	71	78	1.1	-6
CCCCCC(=O)Nc1cccc(-c2nc3ncccc3o2)c1	-1	67*	88	102	1	-3
SMILES	TNAP inh noacc	L major viab	bCat KO growth	PTEN del growth	TNAP act hi DEA	TNAP inh hiacc
C=CCSc1nc(-c2ccc(OC)cc2)c(C#N)c(=O)n1CC=C	-6	22	nt	nt	1.1	-6
COc1ccc(Cl)cc1-n1c(C)cc(C=O)c1C	-4	78*	90	96	1	-2
O=C(CN1CCN(C2CCCCC2)CC1)Nc1ccc(Br)cc1	-6	88*	nt	nt	1	-2
CCOc1ccc2c(c1)OC(c1ccc(OC)cc1)(C(F)(F)F)NC2=O (centres undefined)	-10	100*	15	14	1	-4
c1ccc(CN2CCN(Cc3nnc(-c4ccccc4)o3)CC2)cc1	-15	80*	nt	nt	1	-1
COC(=O)c1ccccc1S(=O)(=O)N1Cc2cc([N+](=O)[O-])ccc2Oc2ccccc21	-7	86*	92	89	1.1	-6
O=C(C[n+]1cccc(CO)c1)Nc1nc2ccccc2s1	-10	-8	nt	nt	1	-2
Cc1ccc(OCCn2cc(C(=S)N3CCCC3)c3ccccc32)cc1C	-8	41	45	39	1	-1
O=C1c2ccccc2NC(c2ccc(Cl)cc2Cl)N1O (centres undefined)	-8	70*	3.5*	8	1.1	-7
COC(=O)c1ccccc1S(=O)(=O)N(CCCN1CCOCC1)Cc1cccs1	-10	15	85	88	1	-4
COc1cccc(OC)c1OCCCCN1CCCC1	-6	66*	95	107	1	0
CC(=O)Nc1ccc(S(=O)(=O)N(C)CC(=O)OCC(=O)c2cc(C)n(-c3ccc4c(c3)OCO4)c2C)cc1	5	0	93	93	1	-3
CCNc1ccc(C(=O)N/N=C/c2c(C)nn(-c3ccccc3)c2N2CCCC2)cc1[N+](=O)[O-]	0	3	70	68	1	3
CC(C)c1nnc(SCC(=O)N2CCN(C(=O)c3ccco3)CC2)n1N	-2	-3	nt	nt	1	0
CCN1CCN(c2cc(C(C)(C)C)nc3c(-c4ccccc4)c(C)nn23)CC1	1	96*	13	9	1	-1
Cc1ccc(N(C(=O)CCl)C(C(=O)NC2CCCCC2)c2cccnc2)cc1C (centres undefined)	-20	100*	7	4	1.1	-7
Cc1ccc(S(=O)(=O)CCc2nnc(NC(=O)c3ccccn3)s2)cc1	-8	82*	54	54	1	-4
COc1ccc([N+](=O)[O-])cc1NC(=O)c1ccccc1SC	-8	-3	nt	nt	1	-2
Cc1ccc(C(=O)CSc2cnc3ccccc3n2)cc1C	-2	-4	94	93	1	0
Cc1ccc(Cn2c(=O)c3ccccc3n3c(CCC(=O)O)nnc23)cc1	nt	-6	nt	nt	nt	nt
COc1ccc(-c2nn(-c3ccccc3)cc2/C=N/NC(=O)c2cccc(S(=O)(=O)Nc3ccccc3OC)c2)cc1	2	52*	64	68	1	-4
O=C1c2[nH]nc(-c3ccccc3O)c2C(c2ccccc2)N1Cc1ccco1 (centres undefined)	-98	78*	81	76	1	0
CC1C/C(=C\c2cccnc2)C(=O)/C(=C/c2cccnc2)C1 (centres undefined)	3	100*	2.7*	2.1*	1	-1
O=C(CSc1nc(-c2ccccc2)c(-c2ccccc2)[nH]1)Nc1nccs1	-24	98*	63	52	1.1	-7

Screening data as filed in PubChem.
